Results on seven molecules are retold here after ChEMBL document CHEMBL1140759, “Synthesis, anti-Toxoplasma gondii and antimicrobial activities of benzaldehyde 4-phenyl-3-thiosemicarbazones and 2-[(phenylmethylene)hydrazono]-4-oxo-3-phenyl-5-thiazolidineacetic acids” (Bioorg Med Chem, 2008).

Some results are limits rather than exact numbers.

By IC50 is commonly meant the concentration that inhibits the measured activity by half.

In assay [1] the test system is Toxoplasma gondii. In words: Antiparasitic activity against Toxoplasma gondii infected african green monkey Vero cells at 2 mM assessed as infected cells. It is filed as functional. In a few lines:
(§1)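 Vero cells were infected with RH-strain tachyzoites (5:1 parasite:cell) for 1 h, washed with PBS, and grown 24 h at 37 °C in medium 199 with 5% FCS. Compound was then added for 24 h. Cells were fixed with Bouin's, stained with Giemsa, and at least 400 cells were counted by light microscopy for the percentage infected. Hydroxyurea and sulfadiazine served as references.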

Assay [2] deals with Toxoplasma gondii. In words: Antiparasitic activity against Toxoplasma gondii infected african green monkey Vero cells at 0.1 mM assessed as infected cells. It is filed as functional. The essentials:
as §1

Assay [3] concerns Toxoplasma gondii. The assay can be described thus: Antiparasitic activity against Toxoplasma gondii infected african green monkey Vero cells at 5 mM assessed as infected cells. It is filed as functional. In a few lines: as §1
The subject of assay [4] is Toxoplasma gondii. In words: Antiparasitic activity against Toxoplasma gondii infected african green monkey Vero cells at 8 mM assessed as infected cells. The format is functional. In a few lines: as §1
Assay [5] concerns Toxoplasma gondii. In words: Antiparasitic activity against Toxoplasma gondii infected african green monkey Vero cells at 20 mM assessed as infected cells. The format is functional. In a few lines:
as §1

For another assay, the system named is Vero. In words: Inhibition of uninfected african green monkey Vero cells. It is filed as cell-based. As to conditions: Chlorocebus sabaeus.
In assay [6] the test system is Toxoplasma gondii. The assay can be described thus: Inhibition of Toxoplasma gondii infected in african green monkey Vero cells. It is filed as functional, organism-based. In a few lines: (§2)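 Infected Vero cultures were exposed to compound at 0.01–30 mM for 24 h, in triplicate per assay. IC50 for infected cells and intracellular parasites was derived by non-linear regression, using trypan blue exclusion.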

For assay [7], the system named is Toxoplasma gondii. The assay can be described thus: Inhibition of intracellular parasite Toxoplasma gondii. The format is functional, organism-based. In a few lines: as §2
Another assay deals with Staphylococcus aureus. In words: Antimicrobial activity against Staphylococcus aureus at 300 ug/disc. The format is functional. Conditions: read-out: IZ. The essentials:
(§3)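 Disc diffusion on agar plates inoculated with a standardized microbial suspension, with paper discs carrying known compound amounts. DMSO-only discs served as negative controls, and chloramphenicol, rifampicin (bacteria) or nistatin (fungi) as references. The read-out is the mean inhibition zone diameter in mm. Each run was done three times and repeated if results differed.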

For the next assay, the system named is Bacillus subtilis. The assay can be described thus: Antimicrobial activity against Bacillus subtilis at 300 ug/disc. Conditions: read-out: IZ. It is filed as functional. The essentials:
as §3

The test system of a further assay is Micrococcus luteus. The assay can be described thus: Antimicrobial activity against Micrococcus luteus at 300 ug/disc. It is filed as functional. Conditions: read-out: IZ. The essentials: as §3
The test system of the next assay is Escherichia coli. The assay can be described thus: Antimicrobial activity against Escherichia coli at 300 ug/disc. It is filed as functional. Conditions: read-out: IZ. The essentials:
as §3

A further assay concerns Klebsiella pneumoniae. The assay can be described thus: Antimicrobial activity against Klebsiella pneumoniae at 300 ug/disc. The format is functional. Conditions: read-out: IZ. In a few lines: as §3
For another assay, the system named is Enterococcus faecalis. In words: Antimicrobial activity against Streptococcus faecalis at 300 ug/disc. It is filed as functional. As to conditions: read-out: IZ. In a few lines: as §3
For another assay, the system named is Mycolicibacterium phlei. In words: Antimicrobial activity against Mycobacterium phlei at 300 ug/disc. It is filed as functional. As to conditions: read-out: IZ. In a few lines:
as §3

Assay [8] deals with Mycolicibacterium smegmatis. In words: Antimicrobial activity against Mycobacterium smegmatis at 300 ug/disc. It is filed as functional. Conditions: read-out: IZ. In a few lines:
as §3

Assay [9] relates to Mycobacterium tuberculosis. The assay can be described thus: Antimicrobial activity against Mycobacterium tuberculosis at 300 ug/disc. Conditions: read-out: IZ. It is filed as functional. In a few lines: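 Agar disc diffusion: paper discs loaded with compound placed on agar plates seeded with a standardised microbial suspension. DMSO-only discs served as negative control. Chloramphenicol and rifampicin (bacteria) or nistatin (fungi) gave reference zones. Read-out was mean zone of inhibition diameter (mm). Each experiment was run three times and repeated if results differed.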

The next assay has as its system Saccharomyces cerevisiae. In words: Antimicrobial activity against Saccharomyces cerevisiae at 300 ug/disc. It is filed as functional. As to conditions: read-out: IZ. The essentials:
as §3

In assay [10] the test system is Candida. In words: Antimicrobial activity against Candida sp. IMUR1224 at 300 ug/disc. The format is functional. Conditions: read-out: IZ. In a few lines:
as §3

For a further assay, the system named is Candida albicans. The assay can be described thus: Antimicrobial activity against Candida albicans at 300 ug/disc. It is filed as functional. Conditions: read-out: IZ. The essentials:
as §3

Assay [11] concerns Candida. In words: Antimicrobial activity against Candida sp. IMUR4249 at 300 ug/disc. The format is functional. Conditions: read-out: IZ. In a few lines:
as §3

The test system of assay [12] is Candida. The assay can be described thus: Antimicrobial activity against Candida sp. IMUR720 at 300 ug/disc. The format is functional. Conditions: read-out: IZ. The essentials: as §3

With `Cc1cccc(/C=N/N=C2\SC(CC(=O)O)C(=O)N2c2ccccc2)c1` (configuration not stated), the Activity is given as 15.54% in the assay with Toxoplasma gondii [1]; 66% with Toxoplasma gondii [2]; 16.19% in the assay with Toxoplasma gondii [3]; 10.13% in the assay with Toxoplasma gondii [4]; 0% with Toxoplasma gondii [5]. The IC50 in the assay with Vero came out at 9000 µM; in the assay on Toxoplasma gondii [6], 1000 µM; with Toxoplasma gondii [7], 500 µM. For the same molecule, the zone of inhibition at 300 µg/disc in the assay on Staphylococcus aureus was below 7 mm; in the assay with Bacillus subtilis, below 7 mm; with Micrococcus luteus, 22 mm; in the assay on Escherichia coli, below 7 mm; in the assay with Klebsiella pneumoniae it was below 7 mm; with Enterococcus faecalis, 11 mm. The zone of inhibition at 300 µg/disc with Mycolicibacterium phlei is below 7 mm; in [8] it was below 7 mm; in assay [9], below 7 mm; in the assay with Saccharomyces cerevisiae, below 7 mm; in the assay on Candida [10], below 7 mm; with Candida albicans, 9 mm. Also, the zone of inhibition at 300 µg/disc in the assay on Candida [11] and in the assay with Candida [12] was below 7 mm each time.

Regarding `O=C(O)CC1S/C(=N\N=C\c2cccc(Cl)c2)N(c2ccccc2)C1=O` (configuration not stated), the Activity with Toxoplasma gondii [1] is recorded as 34.8%; with Toxoplasma gondii [2], 53.74%; with Toxoplasma gondii [3], 33.5%; with Toxoplasma gondii [4], 0%; in the assay on Toxoplasma gondii [5], 0%. The IC50 in the assay with Vero was found to be 10000 µM; in the assay with Toxoplasma gondii [6], 3000 µM; in the assay with Toxoplasma gondii [7], 2000 µM. The zone of inhibition at 300 µg/disc is below 7 mm in the assay with Staphylococcus aureus; below 7 mm in the assay on Bacillus subtilis; 16 mm with Micrococcus luteus; below 7 mm in the assay on Escherichia coli; below 7 mm with Klebsiella pneumoniae; 12 mm in the assay with Enterococcus faecalis. Besides, the zone of inhibition at 300 µg/disc (with Mycolicibacterium phlei; in [8]; in assay [9]; with Saccharomyces cerevisiae; in the assay with Candida [10]; in the assay on Candida albicans) was below 7 mm in each case. The zone of inhibition at 300 µg/disc is 11 mm in the assay with Candida [11] and below 7 mm in the assay on Candida [12].

Consider `CN(C)c1ccc(/C=N/N=C2\SC(CC(=O)O)C(=O)N2c2ccccc2)cc1` (configuration not stated), for which the Activity in the assay on Toxoplasma gondii [1] is on record as 0%; with Toxoplasma gondii [2], 50.58%; in the assay with Toxoplasma gondii [3], 0%; in the assay on Toxoplasma gondii [4], 0%; in the assay with Toxoplasma gondii [5] it was 0%. Moreover, the IC50 was 1000 µM in the assay with Vero, 50 µM in the assay with Toxoplasma gondii [6] and 50 µM in the assay with Toxoplasma gondii [7]. The zone of inhibition at 300 µg/disc with Staphylococcus aureus was below 7 mm; in the assay with Bacillus subtilis it was below 7 mm; with Micrococcus luteus, 10 mm; in the assay with Escherichia coli it was below 7 mm; with Klebsiella pneumoniae it was below 7 mm; in the assay on Enterococcus faecalis, below 7 mm. For the same molecule, the zone of inhibition at 300 µg/disc (in the assay with Mycolicibacterium phlei; in assay [8]; in [9]; in the assay on Saccharomyces cerevisiae; in the assay on Candida [10]; in the assay on Candida albicans) was below 7 mm in each case. In addition, the zone of inhibition at 300 µg/disc is 16 mm with Candida [11] and below 7 mm with Candida [12].

For `O=C(O)CC1S/C(=N\N=C\c2ccccc2)N(c2ccccc2)C1=O` (configuration not stated), the Activity with Toxoplasma gondii [1] was found to be 48.5%; in the assay with Toxoplasma gondii [2] it was 69.7%; with Toxoplasma gondii [3], 14.6%; in the assay on Toxoplasma gondii [4], 0%; with Toxoplasma gondii [5] it was 0%. For the same molecule, the IC50 with Vero amounted to 5000 µM; in the assay with Toxoplasma gondii [6] it was 4000 µM; in the assay with Toxoplasma gondii [7], 1000 µM. For the same molecule, the zone of inhibition at 300 µg/disc in the assay with Staphylococcus aureus is below 7 mm; in the assay with Bacillus subtilis it was 15 mm; with Micrococcus luteus it was 20 mm; in the assay on Escherichia coli, below 7 mm; in the assay on Klebsiella pneumoniae, below 7 mm; with Enterococcus faecalis, 12 mm. Besides, the zone of inhibition at 300 µg/disc was 7 mm in the assay on Mycolicibacterium phlei; 9 mm in assay [8]; 14 mm in assay [9]; below 7 mm in the assay with Saccharomyces cerevisiae; below 7 mm with Candida [10]; 8 mm with Candida albicans. Also, the zone of inhibition at 300 µg/disc in the assay with Candida [11] and with Candida [12] was below 7 mm throughout.

As to `COc1ccc(/C=N/N=C2\SC(CC(=O)O)C(=O)N2c2ccccc2)cc1` (configuration not stated), the Activity in the assay on Toxoplasma gondii [1] is listed as 4.51%; in the assay with Toxoplasma gondii [2] it was 27.32%; with Toxoplasma gondii [3], 5.9%; in the assay on Toxoplasma gondii [4], 0%; with Toxoplasma gondii [5], 0%. Also, the results for the half-inhibitory concentration (IC50) in the assay with Vero and with Toxoplasma gondii [6] were 6000 µM and 500 µM, respectively. Besides, the zone of inhibition at 300 µg/disc in the assay with Staphylococcus aureus is below 7 mm; with Bacillus subtilis, 11 mm; with Micrococcus luteus, 16 mm; in the assay with Escherichia coli, below 7 mm; in the assay with Klebsiella pneumoniae, below 7 mm; with Enterococcus faecalis, below 7 mm. Also, the zone of inhibition at 300 µg/disc with Mycolicibacterium phlei was below 7 mm; in [8] it was below 7 mm; in [9], below 7 mm; with Saccharomyces cerevisiae it was below 7 mm; with Candida [10], below 7 mm; in the assay with Candida albicans, 15 mm. The zone of inhibition at 300 µg/disc in the assay on Candida [11] was 16 mm; in the assay with Candida [12], below 7 mm.

Consider `COc1cc(/C=N/N=C2\SC(CC(=O)O)C(=O)N2c2ccccc2)ccc1O` (configuration not stated), for which the Activity amounted to 41.96% in the assay on Toxoplasma gondii [1]; 46.02% with Toxoplasma gondii [2]; 3.5% in the assay with Toxoplasma gondii [3]; 0% in the assay on Toxoplasma gondii [4]; 0% in the assay on Toxoplasma gondii [5]. The results for the IC50 in the assay with Vero, in the assay on Toxoplasma gondii [6] and in the assay on Toxoplasma gondii [7] were 100 µM, 3000 µM and 1000 µM, respectively. Besides, the zone of inhibition at 300 µg/disc in the assay on Staphylococcus aureus, in the assay with Bacillus subtilis, with Micrococcus luteus, in the assay with Escherichia coli, with Klebsiella pneumoniae and with Enterococcus faecalis was below 7 mm in each case. Besides, the zone of inhibition at 300 µg/disc (in the assay on Mycolicibacterium phlei; in assay [8]; in [9]; in the assay on Saccharomyces cerevisiae; in the assay with Candida [10]; in the assay with Candida albicans) was below 7 mm each time. In the assay with Candida [12], the zone of inhibition at 300 µg/disc is below 7 mm.

Turning to `COc1cc(/C=N/N=C2\SC(CC(=O)O)C(=O)N2c2ccccc2)cc(OC)c1OC` (configuration not stated), the Activity with Toxoplasma gondii [1] was determined as 14.33%; with Toxoplasma gondii [2], 55.57%; with Toxoplasma gondii [3], 15.63%; with Toxoplasma gondii [4] it was 7.2%; with Toxoplasma gondii [5], 0%. Further, the IC50 in the assay with Vero turned out to be 2000 µM; in the assay with Toxoplasma gondii [6] it was 1000 µM; with Toxoplasma gondii [7] it was 500 µM. For the same molecule, the zone of inhibition at 300 µg/disc in the assay on Staphylococcus aureus was below 7 mm; in the assay on Bacillus subtilis, 19 mm; in the assay with Micrococcus luteus, 25 mm; with Escherichia coli, below 7 mm; with Klebsiella pneumoniae it was below 7 mm; in the assay with Enterococcus faecalis, below 7 mm. Also, the zone of inhibition at 300 µg/disc in the assay with Mycolicibacterium phlei was below 7 mm; in [8], below 7 mm; in [9], below 7 mm; in the assay with Saccharomyces cerevisiae, below 7 mm; with Candida [10], below 7 mm; with Candida albicans, 10 mm. Besides, the zone of inhibition at 300 µg/disc was 15 mm with Candida [11] and below 7 mm in the assay on Candida [12].
